≈ marks a conversion by molar mass, not a printed value.
Key:
[1] = tested on: Mycobacterium tuberculosis; experiment: Antimicrobial activity against Mycobacterium tuberculosis H37Rv at 6.25 ug/ml by alamar blue assay; format: functional
Summary of the method: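 M. tuberculosis H37Rv (ATCC 27294) tested in the TAACF screening program by microplate Alamar Blue assay (MABA) at a single concentration of 6.25; read-out was percent growth inhibition.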

[2] = Cytotoxicity against HEK293 cells by MTT assay; format: cell-based; conditions: human, read-out: LC50 (the source's name)
Summary of the method: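 HEK-293 cells seeded at 12 000 cells/well in DMEM with 10% FCS at 37 °C, 5% CO₂. After 48 h, half the medium was renewed. Hydrochloride salts in 17% glycerine/33% DMSO/50% water were added; vehicle served as control. After 72 h, MTT was added for 3 h, then formazan was solubilised with 10% SDS/0.01 M HCl. A544 (reference 640 nm) was read, and LC50 came from a Boltzmann sigmoidal fit.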

[3] = tested on: Mycobacterium tuberculosis; experiment: Antimicrobial activity against Mycobacterium tuberculosis H37Rv by alamar blue assay; format: functional
Summary of the method: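 M. tuberculosis H37Rv (ATCC 27294) microplate Alamar Blue assay (MABA), run within the TAACF screening program.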

Row | SMILES | inhibition at 6.25 µg/mL [1] [%] | CC50 [2] [µg/mL] | MIC [3] [µg/mL]
1 | CN1CCC(OC(c2ccc(Cl)cc2)c2ccc(Cl)cc2)CC1 | 65 | 25.5 (≈ 72.7 µM) | 
2 | Clc1ccc(C(OC2CCN(CCc3ccccc3)CC2)c2ccc(Cl)cc2)cc1 | 56 | 17.3 (≈ 39.2 µM) | 
3 | c1ccc(CCN2CCC(OC(c3ccccc3)c3ccccc3)CC2)cc1 | 8 | 14.9 (≈ 40.2 µM) | 
4 | CC(C)[C@H]1C[C@@H](OC(c2ccccc2)c2ccccc2)CCN1CCc1ccccc1 (racemic) | 0 | 62.8 (≈ 152 µM) | 
5 | CN1CCC(OC(c2ccccc2)c2ccccc2)CC1(C)C (racemic) | 18 | 105 (≈ 338 µM) | 
6 | CC1(C)C[C@@H](OC(c2ccccc2)c2ccccc2)CCN1c1ccccc1 (racemic) | 3 | 65.1 (≈ 175 µM) | 
7 | CC(C)[C@H]1C[C@@H](OC(c2ccc(Cl)cc2)c2ccc(Cl)cc2)CCN1C (racemic) | 74 | 17.9 (≈ 45.7 µM) | 
8 | CC(C)[C@H]1C[C@@H](OC(c2ccc(Cl)cc2)c2ccc(Cl)cc2)CCN1CCc1ccccc1 (racemic) | 0 | 76.5 (≈ 158 µM) | 
9 | CC(C)[C@H]1C[C@@H](OC(c2ccccc2)c2ccccc2)CCN1C (relative stereo) | 68 | 98.1 (≈ 303 µM) | 
10 | c1ccc(C(O[C@H]2CCN(c3ccccc3)[C@@H](c3ccccc3)C2)c2ccccc2)cc1 (relative stereo) | 39 | 77.8 (≈ 185 µM) | 
11 | c1ccc(C(O[C@H]2CCN(c3ccccc3)[C@H](c3ccccc3)C2)c2ccccc2)cc1 (relative stereo) | 75 | 112 (≈ 266 µM) | 
12 | CC(C)[C@@H]1C[C@@H](OC(c2ccccc2)c2ccccc2)CCN1C (relative stereo) | 12 | 69.4 (≈ 215 µM) | 
13 | CC(C)[C@H]1C[C@@H](OC(c2ccccc2)c2ccccc2)CCN1c1ccccc1 (relative stereo) | 36 | 69.4 (≈ 180 µM) | 
14 | CC(C)[C@@H]1C[C@@H](OC(c2ccccc2)c2ccccc2)CCN1c1ccccc1 (relative stereo) | 7 | 97.1 (≈ 252 µM) | 
15 | CN1CCC(OC(c2ccccc2)c2ccccc2)CC1.Cl [DIPHENYLPYRALINE HYDROCHLORIDE] | 5 | 108 | 64
16 | NNC(=O)c1ccncc1 [ISONIAZID] | > 99 | > 576 | 
